Measured values collected from several papers.
Lines come from different studies, so protocols differ.
Target: Serine/threonine-protein kinase N2 (PKN2, Homo sapiens, UniProt Q16513)

For `C[C@H](c1ccc(F)cc1)N(Cc1cccc(C(=O)O)c1)C(=O)c1cnc2ccccc2c1`, the remaining binding was 86% (cell-free assay; competition with immobilised ligand; 1 µM).
With `O=C(c1ccc(Nc2ncc(Cl)c(-c3cc4ccccc4s3)n2)cc1)N1CCC(N2CCCC2)CC1` the remaining binding was 11% (binding; competition with immobilised ligand; 1 µM).
With `C[C@H]1CCN(c2nccc(-c3cnn4ncccc34)n2)C1` the remaining binding was 95% (binding; 1 µM).
With `C[C@@H](c1ccc(-n2cnc3c(N)ncnc32)cc1)N1CCc2nn(C)c(Cc3ccccc3)c2C1=O` the remaining binding was 84% (binding; competition with immobilised ligand; 0.1 µM).
For `Cc1nc(C2CCN(C(=O)c3ccc(OC(F)(F)F)cc3N)CC2)c2ncc(N3CCN(C)CC3)cc2n1`, the remaining binding was 100% (cell-free assay; competition with immobilised ligand; 1 µM).
`FC(F)(F)Oc1cccc(-c2cnc3ccc(-c4ccncc4)nn23)c1` gave a remaining binding of 91% (cell-free assay; competition with immobilised ligand; 5 µM).
The remaining binding of `C[C@@H]1CN(c2cc(-c3nn(C)c4ccc(OC5(C)CC5)cc34)ncn2)C[C@H](C)O1` is reported as 100% (cell-free assay; competition with immobilised ligand; 1 µM).
The remaining binding of `F[C@@H]1CCN(c2nccc(-c3cnn4ncccc34)n2)C1` is reported as 100% (binding; 1 µM).
For `CNC(=O)[C@@H]1CC[C@@H](n2c(-c3ccc4cnccc4c3)nc3ccc(C(=O)NCc4cccc(C(N)=O)c4)cc32)C1`, the remaining binding was 94% (binding; competition with immobilised ligand; 1 µM).
With `COc1ncc2cc3ccccc3nc2c1C#N` the remaining binding was 80% (cell-free assay; competition with immobilised ligand; 5 µM).
`CN(c1nccc(-c2cnn3ncccc23)n1)C1CC1` has a remaining binding of 89% (binding; 1 µM).
For `O=C(Nc1c[nH]nc1C(=O)NC1CCNCC1)c1cc(F)cc(F)c1`, the remaining binding was 100% (binding; competition with immobilised ligand; 1 µM).
For `CN(C)C(=O)Cn1cc(-c2nc(C3(c4ccc(-c5cnc(N)nc5)cc4)CC3)no2)cn1`, the remaining binding was 77% (cell-free assay; competition with immobilised ligand; 1 µM).
For `O=C(c1ccc(Nc2nccc(-c3cc4ccccc4s3)n2)cc1)N1CCC(N2CCCC2)CC1`, the remaining binding was 45% (binding; competition with immobilised ligand; 1 µM).
With `N[C@H]1CCN(c2nccc(-c3cnn4ncccc34)n2)C1` the remaining binding was 71% (binding; 1 µM).
The remaining binding of `Cc1c(NC(=O)c2cc(C(N)=O)nc3cc(F)ccc23)c(C(F)(F)F)nn1Cc1ccc(C#N)cc1` is reported as 81% (cell-free assay; competition with immobilised ligand; 1 µM).
For `CC1CCCN1c1nccc(-c2cnn3ncccc23)n1` (stereo not shown), the remaining binding was 89% (binding; 1 µM).
`CC(=O)Nc1c(C(C)=O)c(=O)n(C)c2nc(-c3ccc(Cl)cc3Cl)c(-c3ccc(Cl)cc3)cc12` gave a remaining binding of 100% (cell-free assay; competition with immobilised ligand; 1 µM).
`CN(CCCC(F)(F)F)c1nccc(-c2cnn3ncccc23)n1` gave a remaining binding of 74% (binding; 1 µM).
With `O=C(NCc1ncc(C(F)(F)F)cc1Cl)c1ccc2c(c1)C1(CCS(=O)(=O)CC1)[C@@H](C1CC1)N2S(=O)(=O)c1ccc(F)cc1` the remaining binding was 68% (cell-free assay; competition with immobilised ligand; 1 µM).
The remaining binding of `CN(C)c1nccc(-c2cnc3ncccn23)n1` is reported as 93% (binding; 1 µM).
With `O=C(NCCCN1CCOCC1)c1ccc(Nc2nccc(-c3cc4ccccc4s3)n2)cc1` the remaining binding was 53% (binding; competition with immobilised ligand; 1 µM).
